Measured values taken from ChEMBL document CHEMBL4689842, “EUbOPEN Chemogenomics Library wave 1” (2021).

Tests used:
HEK-293T = assay: Multiplex assay against HEK293T; type: toxicity, cell-based; conditions: human;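 as to Population Tubulin-Different-Phenotype (%): share of the cells with healthy nuclei that show this phenotype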
In short: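 Four dyes were applied at seeding to live cells: Hoechst33342, BioTracker Green Microtubule Cytoskeleton Dye, MitoTracker Red and Annexin V Alexa Fluor 680. Imaging after compound addition used a CQ1 microscope at 37°C and 5% CO2. CellPathfinder machine-learning gating then sorted cells into Hoechst high-intensity objects or normal cells, normal cells into healthy, pyknosed or fragmented nuclei, and pyknosed cells into mitotic or apoptotic, with tubulin, mitochondrial-mass and membrane-permeability phenotypes given as per cents of healthy-nucleus cells.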

Fibroblast = assay: Incucyte cell viability with human fibroblast; type: toxicity, cell-based; conditions: 10 µM, compound concentration 10 uM; also: filed as whole numbers so only -1 and 0 and 1 occur
[1] = 12 h, 1 µM, compound concentration 1 uM, replicate 1
[2] = 12 h, 1 µM, compound concentration 1 uM, replicate 2
[3] = 12 h, 10 µM, compound concentration 10 uM, replicate 1
[4] = 12 h, 10 µM, compound concentration 10 uM, replicate 2
[5] = 24 h, 1 µM, compound concentration 1 uM, replicate 1
[6] = 24 h, 1 µM, compound concentration 1 uM, replicate 2
[7] = 24 h, 10 µM, compound concentration 10 uM, replicate 1
[8] = 24 h, 10 µM, compound concentration 10 uM, replicate 2
[9] = 48 h, 1 µM, compound concentration 1 uM, replicate 1
[10] = 48 h, 1 µM, compound concentration 1 uM, replicate 2
[11] = 48 h, 10 µM, compound concentration 10 uM, replicate 1
[12] = 48 h, 10 µM, compound concentration 10 uM, replicate 2

## Cc1c(P(=S)(c2ccccc2)c2ccccc2)n2ccccc2[n+]1C/C=C/c1ccccc1.[Br-]
HEK-293T; [1]
  Population Apoptotic (%): 65%
  Population Fragmented Nuclei (%): 12%
  Population Healthy Nuclei (%): 24%
  Population Hoechst High Intensity Objects (%): 17%
  Population Membrane Permeable-Phenotype (%): 6%
  Population Mitochondria Different-Phenotype (%): 93%
  Population Mitotic Cells (%): 34%
  Population Normal (%): 82%
  Population Pyknosed Nuclei (%): 62%
  Population Tubulin-Different-Phenotype (%): 83%
  Total Cell Count: 211
HEK-293T; [2]
  Population Apoptotic (%): 86%
  Population Fragmented Nuclei (%): 6%
  Population Healthy Nuclei (%): 30%
  Population Hoechst High Intensity Objects (%): 5%
  Population Membrane Permeable-Phenotype (%): 0%
  Population Mitochondria Different-Phenotype (%): 87%
  Population Mitotic Cells (%): 13%
  Population Normal (%): 94%
  Population Tubulin-Different-Phenotype (%): 77%
  Total Cell Count: 138
HEK-293T; [3]
  Population Apoptotic (%): 34%
  Population Fragmented Nuclei (%): 31%
  Population Healthy Nuclei (%): 2%
  Population Hoechst High Intensity Objects (%): 21%
  Population Membrane Permeable-Phenotype (%): 14%
  Population Mitochondria Different-Phenotype (%): 28%
  Population Mitotic Cells (%): 65%
  Population Normal (%): 78%
  Population Pyknosed Nuclei (%): 65%
  Population Tubulin-Different-Phenotype (%): 100%
  Total Cell Count: 398
HEK-293T; [4]
  Population Apoptotic (%): 82%
  Population Fragmented Nuclei (%): 9%
  Population Healthy Nuclei (%): 6%
  Population Hoechst High Intensity Objects (%): 14%
  Population Membrane Permeable-Phenotype (%): 0%
  Population Mitochondria Different-Phenotype (%): 54%
  Population Mitotic Cells (%): 17%
  Population Normal (%): 85%
  Population Pyknosed Nuclei (%): 84%
  Population Tubulin-Different-Phenotype (%): 90%
  Total Cell Count: 192
HEK-293T; [5]
  Population Apoptotic (%): 62%
  Population Fragmented Nuclei (%): 20%
  Population Healthy Nuclei (%): 18%
  Population Hoechst High Intensity Objects (%): 19%
  Population Membrane Permeable-Phenotype (%): 3%
  Population Mitochondria Different-Phenotype (%): 90%
  Population Mitotic Cells (%): 37%
  Population Normal (%): 80%
  Population Pyknosed Nuclei (%): 61%
  Population Tubulin-Different-Phenotype (%): 87%
  Total Cell Count: 217
HEK-293T; [6]
  Population Apoptotic (%): 88%
  Population Fragmented Nuclei (%): 6%
  Population Healthy Nuclei (%): 41%
  Population Hoechst High Intensity Objects (%): 7%
  Population Membrane Permeable-Phenotype (%): 0%
  Population Mitochondria Different-Phenotype (%): 98%
  Population Mitotic Cells (%): 11%
  Population Normal (%): 92%
  Population Pyknosed Nuclei (%): 51%
  Population Tubulin-Different-Phenotype (%): 85%
  Total Cell Count: 147
HEK-293T; [7]
  Population Apoptotic (%): 52%
  Population Fragmented Nuclei (%): 36%
  Population Healthy Nuclei (%): 0%
  Population Hoechst High Intensity Objects (%): 21%
  Population Membrane Permeable-Phenotype (%): 0%
  Population Mitochondria Different-Phenotype (%): 100%
  Population Mitotic Cells (%): 47%
  Population Normal (%): 78%
  Population Pyknosed Nuclei (%): 62%
  Total Cell Count: 389
HEK-293T; [8]
  Population Apoptotic (%): 86%
  Population Fragmented Nuclei (%): 12%
  Population Healthy Nuclei (%): 14%
  Population Hoechst High Intensity Objects (%): 13%
  Population Membrane Permeable-Phenotype (%): 16%
  Population Mitochondria Different-Phenotype (%): 72%
  Population Mitotic Cells (%): 13%
  Population Normal (%): 86%
  Population Pyknosed Nuclei (%): 72%
  Population Tubulin-Different-Phenotype (%): 100%
  Total Cell Count: 195
HEK-293T; [9]
  Population Apoptotic (%): 69%
  Population Fragmented Nuclei (%): 24%
  Population Healthy Nuclei (%): 1%
  Population Hoechst High Intensity Objects (%): 22%
  Population Membrane Permeable-Phenotype (%): 0%
  Population Mitochondria Different-Phenotype (%): 0%
  Population Mitotic Cells (%): 30%
  Population Normal (%): 77%
  Population Pyknosed Nuclei (%): 73%
  Population Tubulin-Different-Phenotype (%): 66%
  Total Cell Count: 209
HEK-293T; [10]
  Population Apoptotic (%): 92%
  Population Fragmented Nuclei (%): 7%
  Population Healthy Nuclei (%): 57%
  Population Hoechst High Intensity Objects (%): 8%
  Population Membrane Permeable-Phenotype (%): 4%
  Population Mitochondria Different-Phenotype (%): 91%
  Population Mitotic Cells (%): 8%
  Population Normal (%): 91%
  Population Pyknosed Nuclei (%): 34%
  Population Tubulin-Different-Phenotype (%): 89%
  Total Cell Count: 157
HEK-293T; [11]
  Population Apoptotic (%): 65%
  Population Fragmented Nuclei (%): 45%
  Population Healthy Nuclei (%): 1%
  Population Hoechst High Intensity Objects (%): 22%
  Population Membrane Permeable-Phenotype (%): 0%
  Population Mitochondria Different-Phenotype (%): 100%
  Population Mitotic Cells (%): 34%
  Population Normal (%): 77%
  Population Pyknosed Nuclei (%): 53%
  Total Cell Count: 379
HEK-293T; [12]
  Population Apoptotic (%): 95%
  Population Fragmented Nuclei (%): 12%
  Population Healthy Nuclei (%): 27%
  Population Hoechst High Intensity Objects (%): 14%
  Population Membrane Permeable-Phenotype (%): 9%
  Population Mitochondria Different-Phenotype (%): 95%
  Population Mitotic Cells (%): 4%
  Population Normal (%): 85%
  Population Pyknosed Nuclei (%): 59%
  Population Tubulin-Different-Phenotype (%): 100%
  Total Cell Count: 175
Fibroblast; 0 h, replicate number 1, timepoint 0 hours
  Growth Rate: 0
Fibroblast; 6 h, replicate number 1, timepoint 6 hours
  Growth Rate: 0
Fibroblast; 12 h, replicate number 1, timepoint 12 hours
  Growth Rate: 0
Fibroblast; 18 h, replicate number 1, timepoint 18 hours
  Growth Rate: 0
Fibroblast; 24 h, replicate number 1, timepoint 24 hours
  Growth Rate: 0
